Bioassay records (PubChem BioAssay)
OXTR agonist = human OXTR agonism; activation, % at 3 µM; actives 0.32% (n = 320,000); P30559; AID 2435; CHO-OTR cells, Fluo-8 calcium fluorescence; normalized: DMSO 0%, oxytocin 100%;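 active means activation above the mean of all tested compounds plus 3 SD, cutoff set per screening run, cut at about 20% in these data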;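 further: peak over basal fluorescence ratio from a 100 s FLIPR kinetic read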
Target sequence (P30559 whole entry, looked up): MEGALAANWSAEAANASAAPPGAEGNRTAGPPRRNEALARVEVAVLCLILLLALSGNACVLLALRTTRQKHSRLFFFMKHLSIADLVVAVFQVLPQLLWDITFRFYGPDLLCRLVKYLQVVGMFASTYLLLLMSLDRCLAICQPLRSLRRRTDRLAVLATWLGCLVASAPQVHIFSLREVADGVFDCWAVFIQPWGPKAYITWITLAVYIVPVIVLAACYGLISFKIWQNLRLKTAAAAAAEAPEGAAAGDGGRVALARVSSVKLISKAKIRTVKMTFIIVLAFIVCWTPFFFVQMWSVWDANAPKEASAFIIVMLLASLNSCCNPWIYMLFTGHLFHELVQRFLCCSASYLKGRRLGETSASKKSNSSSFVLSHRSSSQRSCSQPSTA
TRPN1 ag = zebrafish TRPN1 (NompC) channel agonism | HEK293 zebrafish TRPN1-YFP, Fluo-8 calcium fluorescence; 100% = response to 87 µM carbachol | activation, % at 3 µM | actives 0.18% (n = 220,000) | AID 1424;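 active means activation above its plate's cutoff, the mean activation of test wells on that plate plus 3 SD, cut at about 19% in these data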;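 further: 0% = DMSO alone and 100% = 87 µM carbachol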
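Assay system: Zebrafish TRPN1-YFP in HEK293 cells | Incubation: Dye loading 1 h at 37 °C, then 30 min room temperature | Measured by: Kinetic Fluo-8 fluorescence, ex 470-495, em 515-575 nm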
OXTR potentiate = potentiates the human oxytocin receptor response. P30559. CHO-OTR cells, Fluo-8 calcium fluorescence, potentiator mode; 0% = oxytocin EC15, 100% = EC100. activation, % at 3 µM. actives 0.061% (n = 320,000);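 active means activation above that plate's cutoff, the mean activation of tested compounds plus 3 SD, cut at about 6.6% in these data, passing the limit was not always enough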;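 further: 100% uses oxytocin at 75 nM as the full agonist control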
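assay system = CHO-OTR cells, human receptor | schedule = compound 6 min at room temperature before oxytocin, 100 s read | detection = Fluo-8 intracellular calcium fluorescence, ex 470-495, em 515-575 nm | evaluation = normalized max/min fluorescence ratio, % activation | control set = EC15 oxytocin alone as 0%, 75 nM oxytocin (EC100) as 100%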
V1aR counter = V1a receptor agonism, counter-screen for OXTR agonists; CHO-V1R cells, Fluo-8 calcium fluorescence, agonist mode; 0% DMSO, 100% 3 nM vasopressin; actives 0.25% (n = 320,000); P37288; activation, % at 3 µM;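 active means activation above the mean activation of all tested compounds plus 3 SD, per screening run, cut at about 20% in these data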;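 further: signal is peak over basal fluorescence ratio across a 100 second FLIPR read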
TRPML3 agonist = human mucolipin-3 channel agonism | actives 0.29% (n = 220,000) | HEK293 TRPML3-YFP, Fluo-8 calcium fluorescence; 100% = the carbachol control signal | activation, % at 3 µM | Q8TDD5 | AID 1448;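 active means activation above its plate's cutoff, the mean activation of the plate's test wells plus 3 SD, cut at about 12% in these data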;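 further: 0% = DMSO only wells and 100% = carbachol wells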
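Material: HEK293 cells stably carrying human TRPML3-YFP; compound dosing: single dose, 3 µM final nominal compound, 0.3% DMSO final; incubation: 1-h 37 °C dye load, 5-s basal, 120-s post-compound reads; technique: Fluo-8 intracellular calcium fluorescence, excitation 470-495 nm, emission 515-575 nm; read-out basis: percent activation from peak-to-basal fluorescence ratio, scaled between DMSO and carbachol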
CRFBP-R2 agonist = CRF-BP/CRF-R2 complex agonism. AID 588473. activation, % at 13.2 µM. actives 0.46% (n = 350,000). HEK293 CRF-R2/CRF-BP, calcium dye fluorescence (FLIPR); percent of saturating CRF peptide response;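 active means activation of at least 50%, plus an integration ratio under a set limit after plate pattern correction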;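 further: plate controls were neutral control wells without compound for no effect and CRF at EC100 for full effect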
An asterisk follows results filed as active; x = no result shown; ! = not confirmed by another sample. The list is not random: actives were taken first. Their share in the collection is about 0.83%.

SMILES	OXTR agonist	TRPN1 ag	OXTR potentiate	V1aR counter	TRPML3 agonist	CRFBP-R2 agonist
N#CC1C(C#N)C2CCC1C1C2N1c1ccccc1 (configuration not stated)	x	x	x	x	x	-1
CCn1c(O)c(C=Nc2ccc(N3CCOCC3)c(Br)c2)c(=O)n(CC)c1=S	2	1	-5	1	1	100*
CCN(CC)c1ccc(/C=C/[N+](=O)[O-])cc1	42*	47*	-17	73*	36*	251*
CCN1C(=O)C(=C/C=C/c2ccco2)C(=O)N(CC)C1=S	5	6	-12	4	6	50*
O=[N+]([O-])c1ccc(-[n+]2c(-c3ccccc3)cc(-c3ccccc3)cc2-c2ccccc2)cc1	0	x	-2	0	x	69*
Cc1ccc(/C=C2\C(=O)NC(=S)N(c3ccc(F)cc3)C2=O)o1	x	x	x	x	x	4
O=c1[nH]c(=S)n(-c2ccc(Cl)cc2)c(O)c1C=Nc1ccc(N2CCOCC2)cc1	6	4	-10	8	2	53*
CC=C(CC)C1(CC)C(=O)NC(=S)NC1=O	x	x	x	x	x	1
C[CH2][Hg][S]c1ccccc1C(=O)O	4	x	12*	7	x	-2
CCN(CC)c1ccc(N=Cc2c(O)n(Cc3ccccc3)c(=O)[nH]c2=O)cc1	0	0	-2	1	0	190*!
CC1OC(C[N+](C)(C)C)CC1O (configuration not stated)	1	x	2	1	x	27
Cc1cc(/C=C2\C(=O)NC(=O)N(c3cccc(Br)c3)C2=O)c(C)n1C	0	0	-7	0	0	97*
C[C@]12CCC3C(CC[C@H]4C[C@H](O)[C@H](O)C[C@]34C)C1CC[C@@H]2O (some centres not stated)	x	x	x	x	x	7
CCOC(=O)C(O)(c1ccc(NC(=S)NC(=O)c2ccc(Cl)cc2Cl)c(C)c1)C(F)(F)F (configuration not stated)	32*	22*	-13	34*	12*	114*
O=C1NC(=O)N(c2cccc(Cl)c2)C(=O)/C1=C\c1ccc(Sc2nc3ccccc3[nH]2)o1	59*	20*	-21	57*	14*	19
COC(=O)Cn1cc(/C=C2\C(=O)NC(=O)N(c3ccc(OC)cc3)C2=O)c2ccccc21	1	x	-13	1	x	81*
COC(=O)C1=C(c2cccc(Cl)c2)C[C@@H]2CC[C@H]1N2C(=O)N1CCCC1	-2	x	-4	-1	x	-4
COC(=O)C1=C(c2ccc(C(C)=O)cc2)C[C@@H]2CC[C@H]1N2C(=O)NCc1ccc(C(F)(F)F)cc1	45*	x	-10	33*	x	68*
COC(=O)C(O)(c1ccc(NC(=S)NC(=O)c2ccc(Cl)cc2Cl)c(C)c1)C(F)(F)F (configuration not stated)	29*	19	-14	22*	4	31
COC1C(C)OC(OC2CC(C)(O)Cc3cc4c(c(O)c32)C(=O)c2c(O)cc3c(c2C4=O)OC2OC3(C)C(O)C(N(C)C)C2O)C(OC)C1(C)OC (configuration not stated)	x	x	x	x	x	198*
COc1ccc(-n2c(O)c(/C=C/C=Nc3ccccc3)c(=O)[nH]c2=O)cc1	80*	43*	-15	43*	27*	105*
CCn1c(O)c(/C=N/N2CCOCC2)c(=O)n(CC)c1=S	1	2	9	1	1	-1
Cc1cc(C=C(C#N)C#N)ccc1N1CCCC1	8	-2	-9	9	1	76*
CN1C(=O)NC(=O)C2(CCCC2)C1=O	x	x	x	x	x	-1
C1=C(c2c[nH]c3ccccc23)CCN(Cc2ccccc2)C1	2	0	-8	0	1	4
SMILES	OXTR agonist	TRPN1 ag	OXTR potentiate	V1aR counter	TRPML3 agonist	CRFBP-R2 agonist
COC(=O)C1=C(c2ccc(F)cc2OCc2ccccc2)C[C@@H]2CC[C@H]1N2C(=O)NCCN1CCOCC1	0	x	-5	2	x	-4
COC(=O)C1=C(c2ccc(OCc3ccccc3)cc2)C[C@@H]2CC[C@H]1N2C	x	x	x	x	x	1
COc1ccc(OC(=O)N(C)C[C@@H]2OCc3cnnn3CCCC(=O)N([C@@H](C)CO)C[C@@H]2C)cc1	x	x	x	x	x	-1
O=C(O)C1C2c3ccccc3C(O)C1(C(=O)O)c1ccccc12 (configuration not stated)	x	x	x	x	x	-1
COC(=O)C1=C(c2cccc(C#N)c2)C[C@@H]2CC[C@H]1N2C(=O)N1CCCCC1	-1	x	-4	0	x	-4
CCn1c(O)c(C=Nc2ccc(N3CCOCC3)cc2)c(=O)n(CC)c1=S	8	3	-17	13	2	97*
O=C(CCCN1CCC2(CC1)C(=O)NCN2c1ccccc1)c1ccc(F)cc1	41*	53*	-12	28*	50*	137*
CC(C)N1C(=O)/C(=C/C=C/c2ccco2)C(=O)N(Cc2ccco2)C1=O	2	4	-17	3	1	5
CC(C)[C@H]1C(=O)O[C@H](C(C)C)C(=O)N(C)[C@@H](C(C)C)C(=O)O[C@H](C(C)C)C(=O)N(C)[C@@H](C(C)C)C(=O)O[C@H](C(C)C)C(=O)N1C	19	36*	-9	11	20*	39
Nc1cc(C(=O)Nc2ccccc2F)ccc1N1CC2CC(C1)c1cccc(=O)n1C2 (configuration not stated)	x	x	x	x	x	0
O=C1NC(=O)C(=Cc2ccc(N3CCOCC3)o2)C(=O)N1	5	2	-11	7	3	17
CCCCCn1c(=O)c(C(=O)Nc2ncccc2C)c(O)c2ccccc21	54*	x	-26	39*	x	2
O=c1[nH]c(=O)n(C2CCCCC2)c(O)c1/C=C/C=Nc1ccccc1	11	6	-3	17	4	112*
C[C@@H]1CN([C@@H](C)CO)C(=O)CCCn2nncc2CO[C@@H]1CN(C)C(=O)Oc1cccc2ccccc12	x	x	x	x	x	2
COC(=O)C(O)(c1ccc(NC(=S)NC(=O)c2ccc(Cl)cc2Cl)cc1)C(F)(F)F (configuration not stated)	19	7	-11	18	4	37
O=C1NC(=S)NC(=O)C1=Cc1ccc2c(c1)CCN2CCCCl	0	3	-3	0	1	-3
CCOC(=O)C1CCCN(c2ccc([N+](=O)[O-])c3nonc23)C1 (configuration not stated)	x	291*	x	x	113*	208*
C[C@H]1OC[C@@H](C[N+](C)(C)C)O1	4	71*	-8	1	99*	38
O=C1NC(=O)N(c2ccccc2)C(=O)/C1=C/c1ccc(Sc2ccccc2)o1	2	2	-9	1	2	16
C[C@]12CCC3C(CC[C@H]4C[C@@H](O)CC[C@]34C)C1=CC[C@@H]2O (some centres not stated)	x	x	x	x	x	3
COC(/C(C)=C/C=C/C(C)=C/c1coc(C)n1)C(C)C1CC(O)C2(C)OC2C=CC(C)C2CC(CC(=O)O2)CC2OC2C(=O)O1 (configuration not stated)	x	x	x	x	x	-2
CCN(CC)c1ccc(C=C2C(=O)N(C)C(=S)N(C)C2=O)o1	7	5	-2	8	4	88*
CC(C)COC(=O)c1ccccc1C(=O)OCC(C)C	-2	x	-6	-1	x	-2
